Several values for one entry are separate records, joined by “and”; a condition that tells them apart may be missing. Equal entries are not always repeated.
Test system: Fibroblast
Test: Multiplex assay against human fibroblast
Format: toxicity, cell-based
Conditions: number of replicates 2
Method in brief: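 Hoechst33342, BioTracker Green Microtubule Cytoskeleton Dye, MitoTracker Red and Annexin V Alexa Fluor 680 were added to live cells at seeding, and imaging on a CQ1 microscope at 37°C and 5% CO2 followed compound addition. Gating by CellPathfinder machine learning separated cells into Hoechst high-intensity objects or normal cells, then normal cells into healthy, pyknosed or fragmented nuclei, then pyknosed cells into mitotic or apoptotic. Per cents of healthy-nucleus cells are reported for the tubulin, mitochondrial-mass and membrane-permeability phenotypes.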

[1] = 12 h, 1 µM, compound concentration 1 uM
[2] = 12 h, 10 µM, compound concentration 10 uM
[3] = 24 h, 1 µM, compound concentration 1 uM
[4] = 24 h, 10 µM, compound concentration 10 uM
[5] = 48 h, 1 µM, compound concentration 1 uM
[6] = 48 h, 10 µM, compound concentration 10 uM

O=C(NCc1ccc(F)cc1)N1CCN2C(=O)OC(c3ccccc3)(c3ccccc3)C2C1 (configuration not stated)
Population Apoptotic (%) [1]: 41% and 22% | Population Fragmented Nuclei (%) [1]: 12% and 10% | Population Healthy Nuclei (%) [1]: 71% and 75% | Population Hoechst High Intensity Objects (%) [1]: 0% | Population Membrane Permeable-Phenotype (%) [1]: 10% and 5% | Population Mitochondria Different-Phenotype (%) [1]: 2% and 1% | Population Mitotic Cells (%) [1]: 58% and 77% | Population Normal (%) [1]: 99% | Population Pyknosed Nuclei (%) [1]: 15% and 14% | Population Tubulin-Different-Phenotype (%) [1]: 20% and 13% | Total Cell Count [1]: 252 | Population Apoptotic (%) [2]: 58% and 35% | Population Fragmented Nuclei (%) [2]: 14% and 9% | Population Healthy Nuclei (%) [2]: 69% and 77% | Population Hoechst High Intensity Objects (%) [2]: 0% | Population Membrane Permeable-Phenotype (%) [2]: 9% and 14% | Population Mitochondria Different-Phenotype (%) [2]: 3% | Population Mitotic Cells (%) [2]: 41% and 65% | Population Normal (%) [2]: 100% and 99% | Population Pyknosed Nuclei (%) [2]: 15% and 12% | Population Tubulin-Different-Phenotype (%) [2]: 69% and 59% | Total Cell Count [2]: 153 and 155 | Population Apoptotic (%) [3]: 59% and 46% | Population Fragmented Nuclei (%) [3]: 13% and 15% | Population Healthy Nuclei (%) [3]: 72% and 73% | Population Hoechst High Intensity Objects (%) [3]: 0% | Population Membrane Permeable-Phenotype (%) [3]: 6% and 3% | Population Mitochondria Different-Phenotype (%) [3]: 1% and 0% | Population Mitotic Cells (%) [3]: 40% and 53% | Population Normal (%) [3]: 100% | Population Pyknosed Nuclei (%) [3]: 14% and 10% | Population Tubulin-Different-Phenotype (%) [3]: 19% and 12% | Total Cell Count [3]: 253 and 276 | Population Apoptotic (%) [4]: 65% and 50% | Population Fragmented Nuclei (%) [4]: 12% | Population Healthy Nuclei (%) [4]: 68% and 75% | Population Hoechst High Intensity Objects (%) [4]: 0% and 1% | Population Membrane Permeable-Phenotype (%) [4]: 7% and 2% | Population Mitochondria Different-Phenotype (%) [4]: 9% and 7% | Population Mitotic Cells (%) [4]: 34% and 50% | Population Normal (%) [4]: 99% and 98% | Population Pyknosed Nuclei (%) [4]: 19% and 12% | Population Tubulin-Different-Phenotype (%) [4]: 61% and 48% | Total Cell Count [4]: 153 and 151 | Population Apoptotic (%) [5]: 62% and 69% | Population Fragmented Nuclei (%) [5]: 15% and 10% | Population Healthy Nuclei (%) [5]: 74% and 79% | Population Hoechst High Intensity Objects (%) [5]: 0% | Population Membrane Permeable-Phenotype (%) [5]: 7% and 3% | Population Mitochondria Different-Phenotype (%) [5]: 0% | Population Mitotic Cells (%) [5]: 37% and 30% | Population Normal (%) [5]: 100% | Population Pyknosed Nuclei (%) [5]: 10% and 9% | Population Tubulin-Different-Phenotype (%) [5]: 11% and 5% | Total Cell Count [5]: 259 and 265 | Population Apoptotic (%) [6]: 45% and 83% | Population Fragmented Nuclei (%) [6]: 15% and 12% | Population Healthy Nuclei (%) [6]: 69% and 75% | Population Hoechst High Intensity Objects (%) [6]: 0% and 1% | Population Membrane Permeable-Phenotype (%) [6]: 5% | Population Mitochondria Different-Phenotype (%) [6]: 2% | Population Normal (%) [6]: 100% and 98% | Population Pyknosed Nuclei (%) [6]: 15% and 12% | Population Tubulin-Different-Phenotype (%) [6]: 53% and 43% | Total Cell Count [6]: 156 and 150

Cn1ncc(NC(=O)c2nc(-c3c(F)cccc3F)sc2N)c1N1CC[C@@H](N)[C@H](F)CC1
Population Apoptotic (%) [1]: 60% and 38% | Population Fragmented Nuclei (%) [1]: 18% | Population Healthy Nuclei (%) [1]: 67% and 74% | Population Mitotic Cells (%) [1]: 40% | Population Normal (%) [1]: 100% and 99% | Population Tubulin-Different-Phenotype (%) [1]: 14% and 8% | Total Cell Count [1]: 170 and 268 | Population Apoptotic (%) [2]: 26% and 21% | Population Fragmented Nuclei (%) [2]: 35% | Population Healthy Nuclei (%) [2]: 48% and 47% | Population Mitotic Cells (%) [2]: 73% and 78% | Population Normal (%) [2]: 100% | Population Tubulin-Different-Phenotype (%) [2]: 34% and 25% | Total Cell Count [2]: 307 and 502 | Population Apoptotic (%) [3]: 65% and 54% | Population Fragmented Nuclei (%) [3]: 15% | Population Healthy Nuclei (%) [3]: 65% and 73% | Population Mitotic Cells (%) [3]: 34% and 45% | Population Normal (%) [3]: 100% | Population Tubulin-Different-Phenotype (%) [3]: 13% and 7% | Total Cell Count [3]: 172 and 273 | Population Apoptotic (%) [4]: 27% and 21% | Population Fragmented Nuclei (%) [4]: 48% and 56% | Population Healthy Nuclei (%) [4]: 43% and 38% | Population Mitotic Cells (%) [4]: 72% and 78% | Population Normal (%) [4]: 100% and 99% | Population Tubulin-Different-Phenotype (%) [4]: 38% and 31% | Total Cell Count [4]: 456 and 659 | Population Apoptotic (%) [5]: 80% and 51% | Population Fragmented Nuclei (%) [5]: 20% | Population Healthy Nuclei (%) [5]: 63% and 69% | Population Mitotic Cells (%) [5]: 20% and 48% | Population Normal (%) [5]: 100% | Total Cell Count [5]: 193 and 286 | Population Apoptotic (%) [6]: 66% and 54% | Population Fragmented Nuclei (%) [6]: 52% and 60% | Population Healthy Nuclei (%) [6]: 45% and 38% | Population Mitotic Cells (%) [6]: 45% | Population Normal (%) [6]: 100% | Population Tubulin-Different-Phenotype (%) [6]: 43% and 27% | Total Cell Count [6]: 604 and 928

CC(C)S(=O)(=O)c1ccccc1Nc1nc(N[C@@H]2CCCN(CCCCCCCNC(=O)COc3cccc4c3C(=O)N(C3CCC(=O)N(C)C3=O)C4=O)C2)ncc1Cl (some centres not stated)
Population Apoptotic (%) [1]: 58% and 50% | Population Fragmented Nuclei (%) [1]: 7% and 16% | Population Healthy Nuclei (%) [1]: 50% and 56% | Population Hoechst High Intensity Objects (%) [1]: 0% and 1% | Population Membrane Permeable-Phenotype (%) [1]: 10% and 9% | Population Mitochondria Different-Phenotype (%) [1]: 5% and 6% | Population Mitotic Cells (%) [1]: 41% and 49% | Population Normal (%) [1]: 100% and 98% | Population Pyknosed Nuclei (%) [1]: 42% and 27% | Population Tubulin-Different-Phenotype (%) [1]: 58% and 39% | Total Cell Count [1]: 178 and 249 | Population Apoptotic (%) [2]: 63% and 51% | Population Fragmented Nuclei (%) [2]: 9% and 14% | Population Healthy Nuclei (%) [2]: 42% and 36% | Population Hoechst High Intensity Objects (%) [2]: 0% | Population Membrane Permeable-Phenotype (%) [2]: 33% and 29% | Population Mitochondria Different-Phenotype (%) [2]: 24% and 26% | Population Mitotic Cells (%) [2]: 36% and 49% | Population Normal (%) [2]: 100% and 99% | Population Pyknosed Nuclei (%) [2]: 47% and 48% | Population Tubulin-Different-Phenotype (%) [2]: 24% and 17% | Total Cell Count [2]: 191 and 207 | Population Apoptotic (%) [3]: 81% and 86% | Population Fragmented Nuclei (%) [3]: 16% and 21% | Population Healthy Nuclei (%) [3]: 39% and 36% | Population Hoechst High Intensity Objects (%) [3]: 0% | Population Membrane Permeable-Phenotype (%) [3]: 13% and 8% | Population Mitochondria Different-Phenotype (%) [3]: 6% and 5% | Population Mitotic Cells (%) [3]: 18% and 14% | Population Normal (%) [3]: 99% and 100% | Population Pyknosed Nuclei (%) [3]: 43% and 42% | Population Tubulin-Different-Phenotype (%) [3]: 25% and 18% | Total Cell Count [3]: 189 and 238 | Population Apoptotic (%) [4]: 76% and 74% | Population Fragmented Nuclei (%) [4]: 15% and 16% | Population Healthy Nuclei (%) [4]: 37% and 28% | Population Hoechst High Intensity Objects (%) [4]: 0% | Population Membrane Permeable-Phenotype (%) [4]: 20% and 9% | Population Mitochondria Different-Phenotype (%) [4]: 52% and 73% | Population Mitotic Cells (%) [4]: 23% and 25% | Population Normal (%) [4]: 99% | Population Pyknosed Nuclei (%) [4]: 47% and 55% | Population Tubulin-Different-Phenotype (%) [4]: 50% and 36% | Total Cell Count [4]: 193 and 186 | Population Apoptotic (%) [5]: 86% and 96% | Population Fragmented Nuclei (%) [5]: 15% and 24% | Population Healthy Nuclei (%) [5]: 46% and 36% | Population Hoechst High Intensity Objects (%) [5]: 0% and 1% | Population Membrane Permeable-Phenotype (%) [5]: 19% and 21% | Population Mitochondria Different-Phenotype (%) [5]: 4% and 6% | Population Mitotic Cells (%) [5]: 13% and 3% | Population Normal (%) [5]: 100% and 98% | Population Pyknosed Nuclei (%) [5]: 38% | Population Tubulin-Different-Phenotype (%) [5]: 24% and 27% | Total Cell Count [5]: 178 and 207 | Population Apoptotic (%) [6]: 85% and 88% | Population Fragmented Nuclei (%) [6]: 14% and 22% | Population Healthy Nuclei (%) [6]: 35% and 28% | Population Hoechst High Intensity Objects (%) [6]: 1% | Population Membrane Permeable-Phenotype (%) [6]: 7% and 16% | Population Mitochondria Different-Phenotype (%) [6]: 37% and 27% | Population Mitotic Cells (%) [6]: 14% and 11% | Population Normal (%) [6]: 98% | Population Pyknosed Nuclei (%) [6]: 50% and 49% | Population Tubulin-Different-Phenotype (%) [6]: 70% and 53% | Total Cell Count [6]: 184 and 191

Source: ChEMBL document CHEMBL5303300, “EUbOPEN Chemogenomics Library - Multiplex” (2023)
